Screening results as filed in PubChem BioAssay.
This is a sample that favours compounds with a hit; in the whole collection about 4.6% have one here.
OX1R antag-1 – blocks the human orexin 1 receptor; O43613; OX1R-expressing cells, FRET antagonist read-out; inhibition, % at 6.6 µM; actives 1.8% (n = 330,000); AID 485270; in the data active = inhibition mostly above about 38%, no sharp cut-off; inactive = mostly below about 40%;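 also: 0% = agonist challenge alone and 100% = reference antagonist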
GPR7 antag – antagonists of human GPR7 (neuropeptides B/W receptor 1); P48145; GPR7-expressing cells, fluorescence antagonist assay; inhibition, % at 4.4 µM; actives 1.1% (n = 290,000); in the data active = inhibition above about 16%, passing the limit was not always enough;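 also: cells stimulated with the agonist NPW; 0% = agonist with vehicle and 100% = vehicle without agonist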
Target sequence (P48145 whole entry, looked up): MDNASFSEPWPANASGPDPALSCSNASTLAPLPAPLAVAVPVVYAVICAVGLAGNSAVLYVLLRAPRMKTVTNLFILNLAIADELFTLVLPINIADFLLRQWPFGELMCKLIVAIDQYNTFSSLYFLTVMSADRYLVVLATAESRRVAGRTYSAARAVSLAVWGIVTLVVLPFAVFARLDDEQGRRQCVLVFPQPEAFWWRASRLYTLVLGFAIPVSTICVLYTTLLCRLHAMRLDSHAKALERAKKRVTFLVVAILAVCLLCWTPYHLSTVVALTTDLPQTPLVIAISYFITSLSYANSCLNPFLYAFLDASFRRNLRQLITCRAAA
TAAR1 agonist – human TAAR1 agonism. Q96RJ0. CHO RD-HGA16 TAAR1, Fluo-8 calcium fluorescence; vehicle wells 0%, saturating PEA agonist 100%. activation, % at 3 µM. actives 0.99% (n = 360,000). AID 624467;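 active = activation above the mean activation of all test compounds in the run plus 3 SD, cut at about 38% in these data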
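Assay system – CHO-derived RD-HGA16 cells with stable Gα16 and human TAAR1 · Compound dosing – one-point dosing at 3 µM (nominal) · Incubation – 17-24 h seeding, 75 min 37 °C dye, 30 min RT · Measured by – kinetic Fluo-8 calcium fluorescence · Control set – DMSO vehicle as 0%, PEA at EC100 as 100% · Repeats – single well for each compound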
CHO parental Ca – counter-screen for OX1R antagonists: effect in parental CHO cells | parental CHO-K1, ATP-induced calcium, Fluo-8 fluorescence | actives 0.63% (n = 330,000) | inhibition, % at 5.6 µM;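 active = inhibition above that plate's mean sample inhibition plus 3 SD, cut at about 26% in these data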;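 also: 0% = ATP-challenged DMSO wells and 100% = DMSO wells without ATP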
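Test system: parental CHO cells; detection: calcium-sensitive Fluo-8 fluorescence; evaluation: percent inhibition of calcium signal; also added: ATP as calcium-mobilizing challenge; repeats: one well per compound; control set: ATP-challenged DMSO wells low, unchallenged DMSO wells high; compound: single nominal dose of 5.6 µM per compound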
OX1R antag-2 – antagonists of human orexin 1 receptor; actives 0.43% (n = 330,000); inhibition, % at 5 µM; CHO/OX1R cells, Fluo-8 calcium fluorescence, orexin A;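 active = inhibition above its plate's threshold, mean inhibition of all tested compounds on the plate plus 3 SD, cut at about 37% in these data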;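 also: 0% = orexin A challenge wells and 100% = SB-334867-A antagonist wells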
TAAR1 antagonist – antagonists of human TAAR1. Q96RJ0. CHO RD-HGA16 TAAR1, Fluo-8 calcium fluorescence, antagonist. inhibition, % at 3 µM. actives 1.5% (n = 360,000). AID 624466;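 active = inhibition above a per-plate cutoff, the mean inhibition of test compounds on that plate plus 3 SD, cut at about 49% in these data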;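 also: 0% = DMSO plus EC80 beta-PEA response and 100% = DMSO alone without agonist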
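test system = CHO RD-HGA16 cells bearing hTAAR1 | replication = singlicate | controls = DMSO-only wells and EC80 β-PEA-stimulated wells | reagent = EC80 β-phenethylamine stimulus | read-out basis = percent inhibition of PEA-evoked calcium signal, max/basal emission ratio | schedule = seeding 17-24 h prior, 75-min 37 °C, 30-min RT dye loading | signal = kinetic Fluo-8 calcium fluorescence measurement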
nonsel antag count – counter-screen for TAAR1 antagonists: nonselective antagonists; actives 77% (n = 2,400); inhibition, % at 3 µM; shares compounds with TAAR1 antagonist; counterscreen cell line, calcium fluorescence, antagonist mode; in the data active = inhibition above about 22%;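 also: CHO-Ga16 host cells stimulated with ATP at an EC80 level; 0% = agonist EC80 plus vehicle and 100% = vehicle without agonist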
TAAR1 ant conf – human TAAR1 antagonism, confirmed; shares compounds with TAAR1 antagonist; TAAR1-expressing cells, fluorescence antagonist read-out; inhibition, % at 3 µM; actives 40% (n = 2,400); in the data active = inhibition above about 49%;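 also: CHO-Ga16 host cells challenged with agonist PEA near its EC80; 0% = agonist at EC80 plus vehicle and 100% = vehicle with no agonist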
Ga16 ag counter – nonselective Ga16 agonism, counter-screen. activation, % at 3 µM. actives 18% (n = 2,400). Ga16-expressing cells, calcium fluorescence, agonist counterscreen. shares compounds with TAAR1 antagonist; in the data active = activation above about 12%;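 also: 0% = vehicle wells and 100% = saturating stimulus response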
TAAR1 ag counter – TAAR1 agonism, antagonist counter-screen; hTAAR1 cell line, fluorescence activation, agonist mode; shares compounds with TAAR1 antagonist; activation, % at 3 µM; actives 2% (n = 2,400); in the data active = activation above about 37%;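 also: CHO cells stably expressing TAAR1 with calcium dye readout; 0% = DMSO vehicle and 100% = full agonist response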
* = called active by the depositor; / = not tested or not shown.

SMILES | OX1R antag-1 | GPR7 antag | TAAR1 agonist | CHO parental Ca | OX1R antag-2 | TAAR1 antagonist | nonsel antag count | TAAR1 ant conf | Ga16 ag counter | TAAR1 ag counter
O=C(Nc1ccc2oc(-c3cccnc3)nc2c1)c1ccc(Br)o1 | 13 | -7 | 20 | -7 | -12 | 52* | 17 | 25 | 4 | 5
COc1ccc2[nH]c(=O)c(CN(CC3CCCO3)C(=O)Nc3ccccc3OC)cc2c1 (stereo not drawn) | / | -6 | 16 | / | / | 63* | 29* | 42 | 6 | 6
CC(C)(C)NC(=O)CCN(/N=C/c1ccccc1O)C1=NS(=O)(=O)c2ccccc21 | 2 | -14 | 19 | -20 | -19 | 59* | 25* | 44 | 12* | 11
O=C(COC(=O)c1cccnc1Cl)Nc1nc(-c2ccccc2)cs1 | 23 | -1 | 17 | -1 | -6 | 68* | 33* | 47 | 12* | 14
CC(NCC(=O)Nc1ccccc1C(=O)NC1CC1)c1ccc(S(N)(=O)=O)cc1 (stereo not drawn) | 1 | / | 15 | -7 | -12 | -1 | / | / | / | /
O=C(Cc1csc2ccccc12)NCC1CC1 | / | / | 0 | / | / | 3 | / | / | / | /
COc1ccc(NC(=O)N(C)[C@H]2C[C@H]3c4[nH]c5c(-c6ccccc6)cccc5c4CCN3C(=O)[C@H]2[C@H](C)O)cc1 | / | / | 16 | / | / | 69* | 41* | 53* | 8 | 6
COC(=O)N1C[C@H](Oc2cccc3ccccc23)[C@H]2C[C@@H]1c1ccccc1O2 | / | / | 0 | / | / | -32 | / | / | / | /
Cc1ccc2c(c1)C(=O)C(=O)N2Cc1ccc(Cl)cc1 | 2 | / | 9 | -5 | -7 | 55* | 21 | 28 | 4 | -1
O=C(NCCc1ccccc1)c1cccc2c1C(=O)c1ccc(N3CCOCC3)cc1S2(=O)=O | 9 | / | 27 | -9 | -3 | 51* | 24* | 43 | 10 | 10
CCN(C[C@H]1N[C@@](Cc2ccccc2)(C(=O)OC)[C@H]2C(=O)N(C)C(=O)[C@@H]12)S(=O)(=O)c1ccc(OC(F)(F)F)cc1 | -2 | / | 12 | -9 | -23 | 64* | 26* | 42 | 7 | 4
COC(=O)c1ccc(-c2ccc(/C=N/N3C(=O)C4C5C=CC(C6CC56)C4C3=O)o2)cc1 (stereo not drawn) | 9 | -13 | 18 | -6 | 0 | 62* | 27* | 41 | 10 | 13
Cc1ccc([C@H]2C[C@@H](n3cc(COC(=O)c4ccccc4)nn3)[C@H](O)CN2C(=O)C2CCCCC2)cc1 | / | / | 3 | / | / | 16 | / | / | / | /
Cc1ccc(S(=O)(=O)N2CCCc3nc(-c4ccc(F)cc4)ccc32)cc1 | / | / | 1 | / | / | -38 | / | / | / | /
COc1ccc(C2CC(=O)C(c3ccccc3OC)=CN2Cc2ccccc2)cc1 (stereo not drawn) | / | / | 6 | / | / | 56* | 21 | 37 | 5 | 5
CN1CCN(C(=O)c2ccc(CSc3ccc(Cl)cc3)cc2)CC1 | 28 | -1 | 7 | 20 | 4 | 11 | / | / | / | /
CCCN1CCCCC(NC(=O)COCc2ccccc2)C1=O (stereo not drawn) | / | / | 4 | / | / | -2 | / | / | / | /
COc1ccc2c(=O)c(-c3cnn(-c4ccccc4)c3)c(C)oc2c1 | 38 | -6 | 1 | -9 | -29 | 11 | / | / | / | /
C=CCC[C@H](Cc1ccc(F)cc1)C(=O)OC[C@H](Cc1c[nH]c2ccccc12)NC(=O)[C@H](CC=C)CC(=O)NCCO | 4 | / | 25 | -8 | 18 | 73* | 26* | 44 | 6 | 7
CCCc1c(C(=O)N/N=C/c2c[nH]c3ccccc23)nnn1-c1nonc1N | / | / | 29 | / | / | 63* | 32* | 47 | 12* | 12
